From ChEMBL document CHEMBL1124627, “Long-acting dihydropyridine calcium antagonists. 3. Synthesis and structure-activity relationships for a series of 2-[(heterocyclylmethoxy)methyl] derivatives” (J Med Chem, 1989) come the findings set out here.

One data set is filed under the species Rattus norvegicus. The experiment in a line: Negative logarithm of molar concentration required to block calcium-induced contraction of potassium depolarized rat aorta by 50%. In kind it is functional.
The species named for the next data set is Cavia porcellus. The experiment in a line: Negative logarithm of the molar concentration required to depress contraction in the Langendorff-perfused guinea pig heart by 25%. It is filed as functional.
The target in data set [1] is Voltage-dependent L-type calcium channel subunit alpha-1C (Rattus norvegicus, UniProt P22002). The experiment in a line: Selectivity for vascular (Ca pIC50) over cardiac (negative inotropy IC25) calcium channels. It is filed as functional.
Chain of Voltage-dependent L-type calcium channel subunit alpha-1C (P22002 whole entry): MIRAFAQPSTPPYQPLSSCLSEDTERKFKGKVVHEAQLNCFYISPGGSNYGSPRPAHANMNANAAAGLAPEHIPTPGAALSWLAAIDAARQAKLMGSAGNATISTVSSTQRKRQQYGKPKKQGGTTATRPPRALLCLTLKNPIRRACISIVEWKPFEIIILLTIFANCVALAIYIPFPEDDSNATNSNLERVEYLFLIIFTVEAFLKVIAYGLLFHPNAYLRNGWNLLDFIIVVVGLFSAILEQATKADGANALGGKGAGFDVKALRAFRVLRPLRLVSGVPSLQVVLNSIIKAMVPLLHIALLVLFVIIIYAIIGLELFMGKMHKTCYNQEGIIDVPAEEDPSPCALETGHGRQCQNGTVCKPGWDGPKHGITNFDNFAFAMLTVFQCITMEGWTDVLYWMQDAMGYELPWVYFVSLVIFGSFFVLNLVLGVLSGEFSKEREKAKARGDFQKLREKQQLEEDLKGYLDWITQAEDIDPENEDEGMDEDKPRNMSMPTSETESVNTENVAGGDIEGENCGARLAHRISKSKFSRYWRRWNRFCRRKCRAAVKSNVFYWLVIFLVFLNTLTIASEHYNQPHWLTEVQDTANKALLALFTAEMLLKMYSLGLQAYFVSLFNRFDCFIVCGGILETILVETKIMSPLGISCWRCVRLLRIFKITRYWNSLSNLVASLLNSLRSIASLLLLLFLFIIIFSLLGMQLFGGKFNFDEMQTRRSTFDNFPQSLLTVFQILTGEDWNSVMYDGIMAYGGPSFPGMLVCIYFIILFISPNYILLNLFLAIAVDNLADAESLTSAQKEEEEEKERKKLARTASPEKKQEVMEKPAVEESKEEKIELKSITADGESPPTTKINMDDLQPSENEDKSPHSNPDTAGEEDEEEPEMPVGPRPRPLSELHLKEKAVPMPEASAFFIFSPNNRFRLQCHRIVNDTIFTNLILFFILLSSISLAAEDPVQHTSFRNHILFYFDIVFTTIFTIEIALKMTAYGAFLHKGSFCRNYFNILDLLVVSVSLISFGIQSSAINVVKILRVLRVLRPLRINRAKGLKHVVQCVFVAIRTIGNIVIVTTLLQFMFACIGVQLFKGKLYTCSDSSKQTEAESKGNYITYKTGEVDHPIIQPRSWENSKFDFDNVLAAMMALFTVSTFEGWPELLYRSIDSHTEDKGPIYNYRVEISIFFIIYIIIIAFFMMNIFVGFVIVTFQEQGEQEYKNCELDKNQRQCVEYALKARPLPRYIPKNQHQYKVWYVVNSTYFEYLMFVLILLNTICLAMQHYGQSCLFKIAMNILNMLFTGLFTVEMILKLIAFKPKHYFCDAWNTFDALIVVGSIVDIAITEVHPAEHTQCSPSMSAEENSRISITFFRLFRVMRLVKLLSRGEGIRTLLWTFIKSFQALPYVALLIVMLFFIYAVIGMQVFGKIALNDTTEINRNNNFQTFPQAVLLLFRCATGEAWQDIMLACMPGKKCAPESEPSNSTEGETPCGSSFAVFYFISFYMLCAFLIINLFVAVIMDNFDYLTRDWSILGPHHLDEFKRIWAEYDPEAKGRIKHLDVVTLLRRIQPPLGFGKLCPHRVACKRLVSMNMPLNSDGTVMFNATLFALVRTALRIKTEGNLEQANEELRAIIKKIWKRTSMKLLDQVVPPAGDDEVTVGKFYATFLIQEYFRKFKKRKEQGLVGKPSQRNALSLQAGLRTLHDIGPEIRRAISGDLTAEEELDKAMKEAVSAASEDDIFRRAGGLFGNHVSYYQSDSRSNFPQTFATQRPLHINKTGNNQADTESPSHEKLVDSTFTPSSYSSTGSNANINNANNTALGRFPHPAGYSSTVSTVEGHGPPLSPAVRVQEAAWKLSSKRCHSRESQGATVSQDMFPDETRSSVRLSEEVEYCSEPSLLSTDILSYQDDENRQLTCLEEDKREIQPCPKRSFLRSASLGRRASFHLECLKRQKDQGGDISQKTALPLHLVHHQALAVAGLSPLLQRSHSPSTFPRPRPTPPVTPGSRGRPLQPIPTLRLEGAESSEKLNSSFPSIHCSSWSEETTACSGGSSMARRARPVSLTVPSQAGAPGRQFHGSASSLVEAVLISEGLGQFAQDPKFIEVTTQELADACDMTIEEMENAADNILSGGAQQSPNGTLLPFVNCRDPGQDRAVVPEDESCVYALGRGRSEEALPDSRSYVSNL
The test system of a further data set is Canis familiaris. The experiment in a line: Coronary vasodilator activity in dogs, after administration of a dose of 150 micorg/kg intravenously. It is filed as functional, Canis lupus familiaris. An outline of the steps: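 Anesthetized beagle dogs fitted with catheters for blood pressure, left ventricular pressure and intravenous dosing. Coronary blood flow was measured by hydrogen clearance with platinum electrodes in the coronary sinus and femoral artery, and cardiac output by thermodilution. Coronary vascular resistance was derived from these measurements. A single intravenous dose was given, and the CVR fall was followed over time to assess duration of action.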

As for `CCO/C(O)=C1\C(COCc2cc(=O)n(CCO)c(N)n2)=NC(C)=C(C(=O)OC)C1c1cccc(Cl)c1Cl` (centres undefined), the IC50 (commonly the concentration that gives 50% inhibition) in the data set listed under Rattus norvegicus was 3.16 nM. Further, the pIC25 in the data set filed under Cavia porcellus turned out to be 7. The Selectivity index in data set [1] was found to be 32.
For `CCO/C(O)=C1\C(COCc2cc(O)nc(CN3CCOCC3)n2)=NC(C)=C(C(=O)OC)C1c1cccc(Cl)c1Cl` (centres undefined), in that order: 3.98 nM, 6.9 and 32.
In the data set filed under Cavia porcellus, `COC(=O)C1=C(C)NC(C)=C(C(=O)OC)C1c1ccccc1[N+](=O)[O-]` [NIFEDIPINE] gave a pIC25 of 7.5. In addition, the Selectivity index in data set [1] came out at 8. The same molecule showed a Decrease with Canis familiaris of 77%.
